The values that follow come from article PMC6448596 (Cell reports, 2019).

For one assay, the system named is GDM-1 cells. Kind of assay: Proliferation assay. Type of assay: cell-based. The conditions noted are these: Homo sapiens, GDM-1, 72 h. The procedure, abridged:
(§1)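 CellTiter-Glo, 5,000 cells/well. Cells received 0.1% DMSO or at least five two-fold dilutions of test compound (top 50 μM, final DMSO 0.1%), in triplicate wells and ≥2 biological replicates, for 72 h at 37°C. Reagent was added after equilibration to RT, with 30 min dark incubation before luminescence. Signals were normalized to DMSO wells and GI50 obtained by curve fitting. Curve error bars are SEM.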

Assay [1] concerns p53 and p21 protein levels in MV4:11 cells. Kind of assay: p53/p21 induction western blot. The class given is cell-based, human. The conditions noted are these: MV4:11, 2 μM, 24 h. Put shortly: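 Treatment lasted 24 h with test compound or its negative control, at 2 μM in MV4:11 and 3 μM in Molm13. Comparators were 2 μM Nutlin-3 or 0.1% DMSO. Four million cells were PBS-washed and lysed 10 min on ice in Kischkel buffer. p53 and p21 were detected by western blot, with histone H3 as loading control.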
(In western blotting, separated proteins are transferred to a membrane and probed.)

In the next assay the test system is MA93 Ras cells. Kind of assay: Proliferation assay. Type of assay: cell-based. Particulars: Homo sapiens, MA9.3RAS, 72 h. The procedure, abridged:
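CellTiter-Glo at 2,000 cells/well. MA93 Ras and MA93 FLT3/ITD were maintained in IMDM/20% FBS. Parental MA93 received IMDM/20% FBS plus 10 ng/mL human SCF, TPO, FLT3L, IL3 and IL6. Dosing used ≥5 two-fold dilutions from 50 μM top, 0.1% DMSO final, in triplicate wells with ≥2 biological replicates. Plates ran 72 h at 37°C, followed by 30 min reagent incubation at RT in the dark. GI50 came from DMSO-normalized luminescence.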

For a further assay, the system named is RN2 cells. The assay is described as follows: Proliferation assay. The conditions noted are these: Mus musculus, 72 h. The class given is cell-based, murine. Put shortly:
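Murine RN2 cells were seeded at 2,500/well and exposed to ≥5 two-fold dilutions (top 50 μM, 0.1% DMSO final) in triplicate wells, with ≥2 biological replicates, for 72 h. MTS reagent was added for 1.25 h at 37°C and absorbance read at 490 nm. Values were normalized to DMSO wells and GI50 fitted. Error bars are SEM.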

In assay [2] the test system is protein synthesis in MV4:11 cells. Kind of assay: Relative protein synthesis rates. The class given is cell-based, human. The conditions noted are these: MV4:11, 2 μM. Put shortly:
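Cycloheximide 30 min before OPP served as positive control; an OPP-free sample set background. Alexa647 signal was read by flow (≥10,000 events, doublets excluded). Biological triplicate, SEM.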

Assay [3] concerns the target T1, WDR5 (Homo sapiens, UniProt P61964). Kind of assay: ChIP-Seq of WDR5. The class given is cell-based. Particulars: MV4:11, 2 μM, 4 h. Put shortly: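 MV4:11 cells at 10^6/ml were treated 4 h with 2 μM test compound, negative control or 0.1% DMSO. Cells were concentrated to 4 × 10^6/ml in PBS, fixed in 1% formaldehyde for 10 min at RT and quenched with 125 mM glycine. They were lysed in 1% SDS FA buffer. Sheared chromatin was diluted to 0.1% SDS and immunoprecipitated overnight at 4°C with anti-WDR5 (D9E1I or 429A) or IgG on BSA-blocked protein-A agarose. Peaks were compared by normalized average read counts.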

The subject of the next assay is HL60 cells. Kind of assay: Proliferation assay. Type of assay: cell-based. Particulars: Homo sapiens, HL-60, 72 h. The procedure, abridged:
as §1

In a further assay the test system is K562 cells. The assay is described as follows: Proliferation assay. Particulars: Homo sapiens, K562, 72 h. The class given is cell-based. Put shortly: as §1
The subject of the next assay is MONO-Mac-6 cells. Kind of assay: Proliferation assay. The class given is cell-based. Particulars: Homo sapiens, MONO-MAC-6, 72 h. The procedure, abridged:
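MONO-MAC-6 cells were maintained in RPMI with 10% FBS, non-essential amino acids and OPI supplement. CellTiter-Glo used 5,000 cells/well and ≥5 two-fold dilutions from 50 μM (0.1% DMSO final), in triplicate wells with ≥2 biological replicates, over 72 h at 37°C.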

Another assay relates to HEL cells. Kind of assay: Proliferation assay. The class given is cell-based. The conditions noted are these: Homo sapiens, 72 h. The procedure, abridged:
as §1

Assay [4] deals with T1, WDR5. The assay is described as follows: 10-mer-Thr-FAM peptide TR-FRET competition assay. Type of assay: binding. Particulars: Kd, corresponds to TR-FRET Ki of Table S1. (In TR-FRET formats the signal depends on donor and acceptor labels being close together.)
Assay [5] relates to p53 turnover in MV4:11 cells. The assay is described as follows: Cycloheximide. The conditions noted are these: MV4:11, 2 μM, 24 h before CHX. Type of assay: cell-based, human. The procedure, abridged:
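Before the cycloheximide chase, MV4:11 cells were pretreated 24 h with 2 μM test compound, 2 μM Nutlin-3 as comparator, or DMSO only. p53 was then followed by immunoblot.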

Assay [6] relates to TP53 mRNA on polysomes in MV4:11 cells. The assay is described as follows: Polysome fractionation with RT-qPCR. The class given is cell-based, human. The conditions noted are these: MV4:11, 5 μM, 24 h. Put shortly: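 15 × 10^6 MV4:11 cells were treated 24 h with 5 μM test compound or DMSO and lysed 10 min on ice. Target mRNAs in monosomal and polysomal fractions were measured by RT-qPCR and normalized to GAPDH. Values were expressed as percent of total RNA, relative to DMSO.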
Background: In qPCR the cycle at which signal appears reflects the starting amount.

The next assay concerns Molm13 cells. The assay is described as follows: Proliferation assay. Type of assay: cell-based. Particulars: Homo sapiens, MOLM-13, 72 h. Put shortly:
as §1

Assay [7] concerns the target T1, WDR5. Kind of assay: Western blot of endogenous WDR5 levels. Type of assay: cell-based. Particulars: MV4:11, 4 µM, 24 hours.

Each structure is given as a SMILES string.

`Cc1nc(F)ccc1-c1cc(Cn2ccn(C)c2=N)cc(C(=O)NCc2ccc(Cl)c(Cl)c2)c1` [Compound C6, N-(3,4-Dichlorobenzyl)-3-(6-fluoro-2-methylpyridin-3-yl)-5-((2-imino-3-methyl-2,3-dihydro-1H-imidazol-1-yl)methyl)benzamide]: the GI50 (as a rule, the concentration at which growth is held to half of that of the control) in the assay on GDM-1 cells was more than 50 µM; in the assay with MA93 Ras cells, 20.8 ± 2.62 µM; in the assay with RN2 cells it was 11.2 ± 1.48 µM; in the assay with HL60 cells, 14.8 ± 1.1 µM; with K562 cells, 25.4 ± 2.07 µM; in the assay on MONO-Mac-6 cells it was 31.7 ± 2.32 µM. Besides, the GI50 is more than 50 µM with HEL cells and 6.43 ± 0.683 µM with Molm13 cells. The “p53 and p21 protein induction” value in assay [1] is “moderately induces p53”. Also, the results for the OPP incorporation result in [2] (1 day) and in assay [2] (6 days) were “measurable reduction in OPP incorporation” and “roughly half of the cells in the C6-treated population incorporated OPP at levels similar to those of cells treated with CHX”, respectively. Also, on WDR5 [3], the “WDR5 binding events on chromatin” value is recorded as “robust decrease in all detectable WDR5 binding events”. Moreover, the Kd (usually the constant that tells how readily two partners part at equilibrium) on WDR5 [4] was approximately 0.1 nM. In addition, the “p53 turnover in CHX chase” value in assay [5] is listed as “no detectable effects on p53 turnover”. Moreover, the “polysome-associated mRNAs” value in assay [6] is given as “promoted an accumulation of polysome-associated mRNAs for TP53”. For the same compound, the WDR5 protein levels result at WDR5 [7] is on record as “no measurable effect on WDR5 levels”.
